In the RNAGym collection of RNA variant scans (doi:10.1126/science.aae0568) one finds yeast fitness data, which are given here for 75 variants.

Variants at the floor of the assay were thinned out. Some results are limits rather than exact numbers.

B1: tRNA (parent)
chain: GUUCCGUUGGCGUAAUGGUAACGCGUCUCCCUCCUAAGGAGAAGACUGCGGGUUCGAGUCCCGUACGGAACG

Variants of B1 are the subject of the data set. Briefly: yeast fitness relative to wild type (ratio to wild type); higher = fitter; tRNA-Arg(CCU), competitive growth, 37 C, YPD. The method, boiled down: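 For this measurement, the tRNA-Arg(CCU) gene was varied by chemical synthesis at a 3% per-site mutation rate across 69 sites, and each variant was placed at the native genomic locus in Saccharomyces cerevisiae. The pooled strains went through a 24-hour competition in YPD at 37°C in six parallel replicates, with amplicons from start and end populations read by 100-nucleotide paired-end sequencing. Darwinian fitness relative to wild type followed from the change in each genotype's frequency. Genotypes needed ≥ 100 starting reads, and estimates < 0.5 were set to 0.5.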
Turning to GUACCGUUGGCGUAAUGGAAACGCGUCUCCCUCCUAAGGAGAAGACUGCGGGUUCGAGUCCUGUACGGAACG, the yeast fitness came out at 0.776. Under GUUCCGUUGGCGUAGUGGUAAGGCGUCUCCCUCCUAAGGAGAAGACUGCGGGUUCGAGUCCCGUACGGAACG stands 0.893.

Take GUUCCGUUGGCGUAAAGGUAACGCGUCUCCCUCCUAAGGAGAAGACUGCGGGUUUGCGUCCCGUACGGAACG: the yeast fitness was at most 0.5. For GUUCCGUUGGCGUUAUGGUAACGCGUCUCACUCCUAAGGAGAUGACUGUGGGUUCGAGUCCCGUACGGAACG, the yeast fitness amounted to 0.545. In the case of GUUUCGUUGGCGAUAUGGUAACGCGUCUUCCUCCUAGGGAGAAGACUGCGGGUUCGAGCCCCGUACGCAACG, the yeast fitness is at most 0.5.

For GUUCCGUUGGCGUAAUGGUAACGCGUCUUCCUCCUAAGGAGAACACUGUGGGUUCGUGUCCCGUACGGUACG, the yeast fitness is at most 0.5. With GUUCUGUUGGCGUAAUGGUAAAGCGUCUCCCUCCUUAGGAGAAGACUGCGGGUUCGAGUCCCGUACGGAACG, the yeast fitness came out at 0.828. Under GUUCGGUUGGCGUAAUCGUAACGCGUCUCCCUCCUAAGGAGAAGACUGCGGGUUCGACCCCCGUACGGAACG stands 0.57; under GUUCCGUUGGCCUAAUGGUAACGCGUCUCCCUCCUAAGGCGUAGACUGGGGGUUCGAGUCCCGUAGGGAACG, at most 0.5. The result for GUUCCCUUGGCGUAAUGGUAACGCGUCUCCCUCCUAAGGAGCAGACUGUGGGUUUGAGUCCCGUACGGAACG reads 0.578. For the variant GUUCCGUUGGCGUAAUGGUAAGGUGUCUCCCUCCUAAGGAGACGACUGCGGGUUCGAGUCCCGUACGGAUCG, the yeast fitness was at most 0.5.

For the variant GUUCCGUUGGCAUAAUGGUAACGUGUAUCCCUCCUAAGGAGAAGACUGCGGGUUCGAGUCCCGUACGGAUCG, the yeast fitness was at most 0.5. Under GUUCCGUUGGCGUAAUGGUAACGUAUCUCUCUCCUAAGGAGAAGACUGCGGGUUCGAGUCCCGUACGGAACG stands 0.684; under GUUCCGUUGGCGUAAAGGGAACGCGUCUCCCUUCUAAGGCAACGACUGCGGGUUCGAGUCGCGUACGGAACG, at most 0.5; under GUUACGUUGGCGUAAUGGUAACGCGUCUCCCUCCUAACGAGAAGACUGCGGGUUCGAGUCCCGUACGGAACG, 0.652.

GUUCGGUUGCCGUAAUGGUAACGCGUCUCCCUCCUAAGGAGAAGACUGCGGAUACGAGUCCCGUACGGAACG: the yeast fitness amounted to 0.55. For the variant GUUCCGUCGGCGUAAUGGUAACGCGUCUCCCUCCUAAGGAGAAGACUGGGGGUUCGAGUCCCGUACGGAACG, the yeast fitness was 1.01.

As for GUUCCAUUGGAGUAAUGGUAACGCGACUCCCUCCUAAGGAGAAGACUGCGGAUUCGAGUCCCGUACGGAACG, the yeast fitness is at most 0.5. Turning to GUUCCAUUGGCGUAAUGGUCACGCGUCACCAUUCUACGGAGAAGACUGCAGGUUCGAGUCCCGUUCGGAACG, the yeast fitness was at most 0.5. As to GUUCCGUUGGGGUAAUGGUAAUGCGUCUCCCUCCUCAGGAGAAGACUGCGGCUUCGAGUCCCGUAUGGAACG, the yeast fitness is at most 0.5.

As for GUUCCGUUGGCGUAAUGGUAACGCGUAUCCCUCCUAAGCAGAAGACUGCGGGUUGGAGUCCCGUUCGGAACG, the yeast fitness is at most 0.5.

For the variant GUUCAGUUGGCGUAAUGGUAACGCGUCUCCCUCCUAAGGAGAAGACUGCGGCUUCGAGUCCCGUAUGGAACG, the yeast fitness is at most 0.5. Under GUUCCGUUAGCGUAAUGGUAACGCGUCUGCCUCCUAAGGAGAAGACUGCGGGUUCGAGUCCCAUACGGAACG stands 0.525; under GUUCUGUUGGCGUAAUGGUAACGCGUCUCCCUCCUAAGGAGAAGACCGCGGGUUCGAGUCCCGUACGGAACG, 0.96; under GUUCCGUUGGCGUAAUGGUAACGCGUCUCCCUCCUAAAGAGAAGACUGCGGGUUCGAGUCCUGUACGGAUCG, 0.577. The result for GUUCUGUUGGCGUAAUGGUAACGCGUCUCCCUCUUAAGGAGAAGACUGCGGGUUGGAGUCCCGUACGGAACG reads at most 0.5; that for GCUCCGUUGGCGUAAUGGAAACGCGCCUCCCUCCUAAGGAGAAGCCUGCGGCUUCGAGUCCCGUACGGAGCG, at most 0.5.

With GUUCCGUUGGCGUAAUGGUAACGCGUCUCACUACUAAGGAGAAGACUGCGGGUUCGUGUCCCGUACGGAACG, the yeast fitness is at most 0.5. The result for GUUCCGUUGACGUAACGGUAACGCGUCUUCCUCCUAAGGAGAAGACUGCGGGUUCGAGUCCCGUACGGAACG reads 0.599.

GUUCCGUUGGCGUAUUGGUAACGCGUCUCCCUCCUAAGGAGAACACUGCGGGUUCGAGUCCCGUACGGAACG: the yeast fitness came out at 0.727. On to GUUGCGUUGGCGUAAUGGUAACGCGUCUCCCUCCUAAGGAGAAGACUGCGGGUUCGAGUUGCGUACGGAACG, for which the yeast fitness is at most 0.5. Take GUUCCGUUGGCGUAAUGGUAACGCGUCUCCCUCCUAAGGCGAAGACUGCGGGUUCGAGUCCCGUACGCAACG: the yeast fitness was 0.641. As to GUUCCGUUGGCGUAAUGGUAACGUGUCUCCCUCCUAAGGAGAAGACUGCGGGUUCGAGUCCCGUCCGGAACG, the yeast fitness was found to be 0.739.

Take GUUCCGUUGGCGUAAUGGUAUCGCGUCUCCCUCCUAAGGAGAAAACUGCGGGUUCGAGUCCCGUACGGAACG: the yeast fitness came out at 0.782. As to GUUCCGUUGGCGUAAUGGUAACGCGUCUCGCUCCUAAGGAGAAGAAUGCGGGUUCAAGUCCCGUACGGAACG, the yeast fitness worked out at 0.557.

For GUUCCGUUGGCGCAAUGGUAACGCGUCUGCCUCCUGAGGAAAAGACUGCGGGUUCGAGUCCCGUACGGAACG, the yeast fitness was at most 0.5. As for GUUCCGUUGGCGUAAUGGUAACGCGUCGCCGUCCUAAGAAGAAGACUGCGGGUUCGAGUCCCGUACGGAACG, the yeast fitness was determined as 0.578. Under GUUGCGGUGGCGUAAUGGUGACGCGUCUCCCUCCUAAGGAGAAGACUGCGGGUUCGAGUCCCGUUCGGAACG stands at most 0.5; under GUUCCGUUGGCGUAAUGGUGACGCGUCUCCCUCCUAACGAGAAGCCUGCGAGUUCGAGUCCCGUACGGAACG, at most 0.5.

Take GUUCCGUUGGCGUAAUGGCAACGCAUCUCCCUCCUAAGGAGAACACAGCGGGUUCGAGUCCCGUACGGAACG: the yeast fitness was at most 0.5. Under GUUCCGUUGGCGUAAUCGUUACGCGUCUCCCUCCUAAGGAGAAGACUGCGGGUACGAGUCUCGUACGGAACG stands 0.546.

In the case of GUUCCGUUGGCGUACAGGUAGCGCGACUCUCUCCUAAGGAGAAGACUGCGGGUUCGAGUCCCGUACGGAACG, the yeast fitness was at most 0.5. As to GUUCCGUUGGAGUAAUGGUAACGCGUCUCCCUCAUAAGGAGAAGACAGCGGGUUCGAGUCGCGUACGGAACG, the yeast fitness is at most 0.5.

For the variant GUUCCGUUGGCGUAAUGGUAACGCGCCUCCCUCCUAAGGAGAAGAUUGCGAGUUCGAGUCCCGUACGGAACG, the yeast fitness was 0.64. The result for GUUCCCUUGGCGUAAUGGUAACGCGUCUCCCUCCUAAGGAGAAGACUGCGGGUUCGAGUCCAGUACGGAACG reads 0.798. Under GUUCCGUUGGCGUAAUGGUAACGCGUCUCCCUCCUAAGGAGAAGACUGGGGGUUCGAGUCCCGUACGUAACG stands 0.808. Regarding GUUCCGUUGGCGUAAUGGUAACGCGUCUCCCUUCUAAGGAGAAGACUGCGGGUUAGAGUCCCGUAUGGAACG, the yeast fitness came out at 0.562. Under GUUCCGUUGGCGUAAUGGUAAAGCGUCUCCCUCCUAAGGAGAAGACUGCGGGUUCGAGUCCCGUACGUAACG stands 0.825. Under GUUCCGUUGGCGCAAUGGUCACGCGUCUCCCUCCUAAGGAGAAGACUGCGGGUUCGAGUCCCGUACGGAACG stands 0.903; under GUUCCGUUGGCGUAAUGGUAACGCCUCUCCCUCCUAGGGAGACGACUGCGGGUUGGAGUCCCGUACGAAACG, at most 0.5; under GUUGCGUUGGCGUAAUGGUAACGCGUCUCCCUCCUAAGGAGAAGACUGCGGCUUCGAGUCCCGUACGGAACG, 0.655. Take GUUCCGUUAGCGUAAUGGUAACGGGUCUCCCUCGUAAGGAGAAGCCUGCGGGUUCGAGUCCCGUGCGGAACG: the yeast fitness was at most 0.5. The result for GUUCCGUUGGCGUAAUGGUAACGGGUCUCCCUCCUAAGGGGAAGACUGCGGGUUCGAGUCCCGUAUGGAACG reads 0.515.

Regarding GUUCCGUUGGCGUAAUGGUAACGCCUCUCCCUCCUAAGGAGAAGACUGCCGGUUCGAGUCCCGUACGGAACG, the yeast fitness was 0.627. Consider GUUCCGUUGGCGUAAUGGUAAUGCGUCUCCCUCCUAAGGAGUAGACUGGGGGUUCGAGUCCCGUACGGAACG, for which the yeast fitness is at most 0.5. Under GUUCCGUUGGCGUAAUGGUAACGCGUCUCCCUCCUCAGGAGAAGACUGCGGGCUCUAGUCCCGUACGGAACG stands 0.603.

Consider GUUCCGUUGGCGUAAUGGUAACGCGUCUCAUUCCUAAGGAGAAGACUGCGGGUUCGAGUCCCGUACGGAACG, for which the yeast fitness is 1. Regarding GUUCCAUUGGCGUAAUGGUAACGCGUCUCCGUCCUAAGGUGAAGACUGCGGGUUCGAGUCCCGUACGGAACG, the yeast fitness amounted to 0.688. As for GCUCCCUUGGCGUAAUGGUACCGCGUCUCCCUCCUAAGGAGAAGACUGCGGGUUCGAGUCCCGUAUGGAACG, the yeast fitness is at most 0.5. The result for GUUCCGUUGGCGUAAUGGUAACGCGUCUCCCUCAUAAGGAGAAGACUGCGGGUUCGAGUCCUGUACGGAACG reads 0.785; that for GUUCCGUUGCCGUAAUGGUUACGCGUCUCCCUCCUAAGGAGAAGACUGCGGGUUCGAGUCCCGUACGGAACG, 0.799; that for GUUCCGUUGGCGUAAUGGCAACGCGUCUCCCUCCUAAGGAGUAGAUUGCGGGUUGGAGUCCCCUACGGAACG, at most 0.5. Under GUUCCGUUGGCGUAAAGGUAACGCGUCUCCCUCCUAAGGAGACGGCUGCGGGUUCGAGUCCCGUACGGAACG stands 0.988; under GUUCCGUUGGUGUAAUGGUAACGCGUCUCACUCCUAAGGAGAAGACUGCGGGUUCGAGUCCCGUACGGAACG, 0.823; under GUUCCGUUAGCGUAAUGGUAACGCGUCUUCCACCUAAGGAGAUGACUGCGGGUUCGAGUCCCGUACGGAACG, 0.604. Under GUUCGGUUGGCGUAAUGGUAACGCGUCUCCCUCCUAAGGAGAAUACUGCGGGUUCGAGUCCCGUACGGAACG stands 0.626. Take GUUGCGUUGGCGUAAUGGUAACGCGUCUCCCUCCUAAGGAGGAGUCUGCGGGUUCGAGUCCCGUAUGGAACG: the yeast fitness was determined as 0.659. Under GUUCCGUUGGCGUAAUGGUAACGCGUCUCCCUCCUAAGGAGAAGACUGCGGGUUCGACUCACGUACGGUACG stands 0.55; under GUUCCGUUGGUGUAAUGGUAACGCGUCUCGCUCCAAAGGAGAAGAUUGCGAGUUCAAGUCCCGUACGGAACG, at most 0.5. As to GUUCCGUUGGCGUAAUAGUAACGCAUCUCCGUCCUAAGGAGAAGACUGCGGGUUCGAGUCCCGUACGAAACG, the yeast fitness was at most 0.5. Under GUUCCGUUGGCGUAAUGGUAACGCGUCUCCCUCCUAAGGAGAAGAUUGCGGGUUCGAGUCCCGUAGUGAACG stands at most 0.5. With GUUCCGUUGGCCUAGUGGUAACGCGUCUCCCUCCUAAGGAGAAGGCUGCCGGUUCGAGUCCCGUACGGCACG, the yeast fitness is at most 0.5. Consider GUUCCGUUGCCGUAAUGCUAACGCGUCUCCCUCCUAAGGAGAAGCCUGCGGGUUCGAGUCCCGUACGGAACG, for which the yeast fitness is at most 0.5. In the case of GUUCCGUUGGCGUAAUGGUCACGCGUCUCCCUCCUAAGGAGAAGACUGCGGGUUCGAGUCUCGUACGGAACG, the yeast fitness amounted to 0.806. Under GUUCCGUUGGCGUAAUGGUAACGCGUCUACCUCUUAAGGAGAAGACUGCGACUUCGAGUCCCGCACGGAACG stands 0.663.
